In ChEMBL document CHEMBL4145607, “Tamarixetin Exhibits Anti-inflammatory Activity and Prevents Bacterial Sepsis by Increasing IL-10 Production” (J Nat Prod, 2018) one finds Activity and inhibition data, which are given here for one compound.

Activity calls are given as the source filed them. The rule behind the calls is not given here.

In assay [1] the test system is Mus musculus. Kind of assay: Antiseptic activity in Balb/c mouse model of Escherichia coli K1 infection-induced sepsis assessed as increase in serum IL10 level at 1 mg/kg, ip pretreated for 1 hr followed by Escherichia coli K1 infection measured after 2 hrs by ELISA. It is filed as functional, organism-based. The essentials: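 BALB/c mice received 1 mg·kg−1 i.p. 1 h before i.p. E. coli K1 RS218, 1 × 10^6 CFU per mouse. Serum was collected at 2 h, and TNF-α, IL-6 and IL-10 were quantified by sandwich ELISA. Means ± SEM.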

The target of assay [2] is T1, Toll-like receptor 4 (Mus musculus) (UniProt Q9QUK6).
T1 sequence (whole entry): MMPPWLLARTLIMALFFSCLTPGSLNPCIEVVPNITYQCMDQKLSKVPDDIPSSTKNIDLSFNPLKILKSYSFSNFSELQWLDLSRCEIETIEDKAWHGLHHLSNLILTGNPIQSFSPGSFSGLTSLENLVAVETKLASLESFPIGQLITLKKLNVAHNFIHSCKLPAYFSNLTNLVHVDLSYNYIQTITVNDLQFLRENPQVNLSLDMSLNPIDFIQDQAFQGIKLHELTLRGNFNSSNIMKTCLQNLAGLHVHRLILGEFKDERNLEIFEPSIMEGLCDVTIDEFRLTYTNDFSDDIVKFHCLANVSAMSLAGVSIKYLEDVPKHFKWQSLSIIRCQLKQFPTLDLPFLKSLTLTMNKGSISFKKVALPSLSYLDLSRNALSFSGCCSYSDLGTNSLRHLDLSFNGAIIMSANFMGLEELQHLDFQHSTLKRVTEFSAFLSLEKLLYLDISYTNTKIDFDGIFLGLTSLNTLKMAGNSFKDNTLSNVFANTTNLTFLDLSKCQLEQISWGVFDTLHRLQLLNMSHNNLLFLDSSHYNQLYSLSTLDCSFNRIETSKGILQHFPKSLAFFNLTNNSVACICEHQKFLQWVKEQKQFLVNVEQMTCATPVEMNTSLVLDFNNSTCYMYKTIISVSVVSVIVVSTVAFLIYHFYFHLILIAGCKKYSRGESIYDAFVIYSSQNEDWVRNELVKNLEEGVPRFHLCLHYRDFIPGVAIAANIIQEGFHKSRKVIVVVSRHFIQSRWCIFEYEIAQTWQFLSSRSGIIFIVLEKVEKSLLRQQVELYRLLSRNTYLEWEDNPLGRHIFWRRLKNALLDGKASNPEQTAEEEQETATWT
Nature of the assay: Inhibition of LPS-induced TLR4 activation in C57BL/6 mouse BMDC assessed as reduction in p38 phosphorylation at 25 uM pretreated for 30 mins followed by LPS-challenge measured after 15 to 90 mins by Western blot analysis. It is filed as cell-based. The essentials:
(§1)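 BMDCs were pretreated 30 min with 25 μM compound, then stimulated with LPS 50 ng·mL−1 for the indicated times. Lysates (25 μg protein) were run on 10% SDS-PAGE and immunoblotted for phospho/total ERK, JNK, p38 and Akt, plus COX-2, IκBα and α-tubulin, with ECL detection. Representative of three experiments.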

Assay [3] concerns Mus musculus. Nature of the assay: Antiseptic activity in Balb/c mouse model of Escherichia coli K1 infection-induced sepsis assessed as reduction in serum endotoxin level at 1 mg/kg, ip pretreated for 1 hr followed by Escherichia coli K1 infection measured after 12 hrs by chromogenic assay. The assay is classed as functional, organism-based. The essentials:
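BALB/c mice dosed i.p. 1 h before i.p. E. coli K1 (1 × 10^6 CFU per mouse), sera taken at 12 h. Serum diluted 10-fold in endotoxin-free PBS, LAL chromogenic end-point assay; background subtracted, quantified against E. coli endotoxin standard, reported as EU·mL−1.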

Assay [4] relates to BMDC. Nature of the assay: Increase in microRNA187 expression in LPS-induced C57BL/6 mouse BMDC at 25 uM pretreated for 30 mins followed by LPS-challenge measured after 6 hrs by qRT-PCR analysis. The assay is classed as functional, cell-based. The essentials: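 Total RNA was extracted from BMDCs with TRIzol and reverse transcribed. miR-146a, miR-155 and miR-187 were quantified by real-time qPCR with gene-specific primers.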

Assay [5] relates to Mus musculus. Nature of the assay: Antiseptic activity in Balb/c mouse model of Escherichia coli K1 infection-induced sepsis assessed as reduction in serum AST level at 1 mg/kg, ip pretreated for 1 hr followed by Escherichia coli K1 infection measured after 2 hrs by ELISA. It is filed as functional, organism-based.
In assay [6] the test system is BMDC. Nature of the assay: Inhibition of LPS-induced immune response in C57BL/6 mouse BMDC assessed as reduction in TNFalpha secretion at 25 uM treated 6 hrs post LPS-challenge measured after 30 mins by ELISA. The assay is classed as functional, cell-based. Put shortly:
(§2)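 Bone marrow DCs from 6-week-old female C57BL/6 mice, RBC-lysed, cultured in RPMI-1640/10% FBS with 10 ng/mL rmGM-CSF, 37 °C, 5% CO2. Cells given LPS 50 ng/mL for 6 h, then 25 μM compound added for 30, 60, 90 or 120 min. Supernatant TNF-α, IL-6, IL-10, IL-12p70 measured by sandwich ELISA. Mean ± SEM, compared with LPS-only DCs.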

Assay [7] concerns BMDC. Nature of the assay: Inhibition of LPS-induced immune response in C57BL/6 mouse BMDC assessed as reduction in IL-6 secretion at 25 uM treated 6 hrs post LPS-challenge measured after 60 to 120 mins by ELISA. The assay is classed as functional, cell-based. The essentials: as §2
Assay [8] concerns BMDC. Kind of assay: Inhibition of Escherichia coli K1 infection-induced immune response in C57BL/6 mouse BMDC assessed as increase in IL10 secretion at 25 uM pretreated for 30 mins followed by Escherichia coli K1 infection for 6 hrs by ELISA. The assay is classed as functional, cell-based. Put shortly:
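BMDCs from C57BL/6 mice were given 25 μM compound and E. coli K1, […]. Timing was: compound 30 min before a 6 h infection; cotreatment for 6 h; or compound for 30–120 min with 6 h infection. Supernatant cytokines (TNF-α, IL-6, IL-10, IL-12p70) were measured by ELISA. At least three experiments in triplicate.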

The target in assay [9] is T1, Toll-like receptor 4 (Mus musculus). Nature of the assay: Inhibition of LPS-induced TLR4 activation in C57BL/6 mouse BMDC assessed as reduction in COX2 expression at 25 uM pretreated for 30 mins followed by LPS-challenge measured after 15 to 90 mins by Western blot analysis. It is filed as cell-based. Put shortly:
as §1

Assay [10] concerns BMDC. Kind of assay: Inhibition of Escherichia coli DH5alpha infection-induced immune response in C57BL/6 mouse BMDC assessed as reduction in IL-12p70 secretion at 25 uM pretreated for 30 mins followed by Escherichia coli DH5alpha infection for 6 hrs by ELISA. It is filed as functional, cell-based. The essentials:
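C57BL/6 BMDCs received 25 μM compound and E. coli DH5α, 3 × 10^6 CFU·mL−1. Schedules were: compound 30 min before a 6 h infection; co-addition for 6 h; or compound for 30, 60, 90 or 120 min plus 6 h infection. Supernatant TNF-α, IL-6, IL-10 and IL-12p70 were measured by ELISA. At least three experiments in triplicate.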

For assay [11], the system named is BMDC. Nature of the assay: Inhibition of LPS-induced immune response in C57BL/6 mouse BMDC assessed as reduction in IL-6 secretion at 25 uM treated 6 hrs post LPS-challenge measured after 30 mins by ELISA. It is filed as functional, cell-based. Put shortly: as §2
The test system of assay [12] is Mus musculus. Nature of the assay: Antiinflammatory activity in Balb/c mouse model of LPS-induced endotoxemia assessed as increase in IL10 producing dendritic cells in splenocyte at 1 mg/kg, ip pretreated for 1 hr followed by LPS-challenge measured after 12 hrs by flow cytometric analysis. The assay is classed as functional, organism-based.

On to `COc1ccc(-c2oc3cc(O)cc(O)c3c(=O)c2O)cc1O` [TAMARIXETIN], for which the result in the assay on Mus musculus [1], in the assay on Mus musculus [3], in the assay on BMDC [4], in the assay with Mus musculus [5] and in the assay on Mus musculus [12] was Active. The inhibition entry (in [2]; with BMDC [6]; with BMDC [8]; in assay [9]; in the assay with BMDC [10]; in the assay with BMDC [11]) was “Active” throughout. Further, the inhibition result in the assay with BMDC [7] was “inactive”.
